Compounds with a hit are over-represented: about 1.4% of the library has one in this group of screens.
Vif inh: blocks HIV Vif function | HEK293T cells, Vif self-association by quenched fluorescence, imaging, 24 h | inhibition, % at 7.49 µM | hit rate 0.35% among 340,000 | AID 602346; in the data active = inhibition above about 50%, passing the limit was not always enough; inconclusive = no clear call, values can overlap the other calls; inactive = below about 31%
Casp6 inh: blocks human caspase-6 cleavage activity. hit rate 0.53% among 350,000. inhibition, % at 12.5 µM. purified caspase-6, Z-VEID-R110 cleavage fluorescence;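 active = mean inhibition across replicates at least about 35%, with every replicate also reaching that limit, limit read from the data; inconclusive = only one of the two criteria met; inactive = neither criterion met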;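 also: 0% = median of neutral control wells and 100% = no fluorescence left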
Target sequence (P55212 24-179 limits assumed): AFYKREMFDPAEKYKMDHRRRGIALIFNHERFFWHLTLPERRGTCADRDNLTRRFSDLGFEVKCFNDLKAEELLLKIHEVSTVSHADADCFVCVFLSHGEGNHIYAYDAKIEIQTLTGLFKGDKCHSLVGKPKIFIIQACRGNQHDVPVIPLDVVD
Target sequence (P55212 194-293 limits assumed): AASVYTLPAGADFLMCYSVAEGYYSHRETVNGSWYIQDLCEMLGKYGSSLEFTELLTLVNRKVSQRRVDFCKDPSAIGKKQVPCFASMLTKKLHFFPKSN
Myeloid diff 2: compounds promoting myeloid differentiation | ER-HoxA9 myeloid progenitors, lysozyme-GFP differentiation, flow cytometry | calls only at 10 µM | hit rate 1% among 360,000;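 active = normalized GFP-positive differentiation at or above the plate's own cutoff, the solvent-only control mean plus 3 SD; inconclusive = no clear call, values can overlap the other calls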;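 also: cells exposed to compound for four days before flow analysis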
T cell HTS: T cell immune modulators affecting CD8 T cell-vesicle binding | AID 2052 | 2C CD8+ T cell-vesicle binding, flow cytometry; active compounds read low | response (vesicle binding), % at 7 µM | hit rate 0.068% among 330,000;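 active = response, share of CD8 T cells binding vesicles, and their 90th percentile fluorescence all below set limits, cut at about 80% in these data, passing the limit was not always enough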;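 also: values below 100% mean blocked vesicle binding to the CD8+ T cells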
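material = purified 2C TCR transgenic mouse naive CD8+ T cells | controls = Unloaded micro-vesicles (low), QL9 vesicles with 0.7% DMSO (high) | detection = cytometric PE anti-B7-1 and Alexa647 anti-CD8 signals after 1% paraformaldehyde fixation | incubation = binding step 1.5 h, 37 °C, antibody labelling 20 min, ice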
* marks the source's active call; other numbers are inactive results; i = inactive; ? = inconclusive; . = no result given; + = active, no number.

SMILES	Vif inh	Casp6 inh	Myeloid diff 2	T cell HTS
CCOC(=O)C1=C(C)N=c2s/c(=C\c3ccc(C(=O)O)cc3)c(=O)n2C1c1ccc(OC)cc1OC (configuration not stated)	-2	6	i	177
C[C@@H]1CN([C@H](C)CO)S(=O)(=O)c2ccc(C#Cc3cccnc3)cc2O[C@@H]1CN(C)C	.	-3	.	.
COc1ccc(NS(=O)(=O)c2cccc(C(=O)NNC(=O)CNC(=O)c3ccccc3)c2)cc1	-6	6	i	90
CCCN1C[C@@H](C)[C@@H](OC)CN(C)C(=O)c2cc(NC(=O)C3CC3)ccc2OC[C@@H]1C	.	1	.	.
CO[C@H]1CN(C)C(=O)c2ccc(NC(=O)Nc3cc(F)ccc3F)cc2OC[C@H](C)N(C(=O)c2ccccn2)C[C@@H]1C	.	0	.	.
Cc1cccnc1NC(=O)CSc1ncnc2sc(C)c(C)c12	-6	0	.	242
Cc1nn(C)c(C(=O)Nc2ccn(Cc3c(F)c(F)cc(F)c3F)n2)c1[N+](=O)[O-]	.	.	+	361
O=c1oc2cc(Cl)ccc2n1CSc1nc2ccccc2s1	.	.	+	349
O=C(C[C@@H]1CC[C@H](NC(=O)Nc2ccccc2F)[C@@H](CO)O1)NCc1ccc(-c2ccccc2)cc1	.	3	.	.
O=C1OC(Nc2ccc3c(c2)OCO3)c2ccccc21 (configuration not stated)	12	.	+	127
CCC(=O)N1CCCCN2[C@@H](CO)[C@@H](c3ccc(C#Cc4cccnc4)cc3)[C@@H]2C1	.	1	.	.
COc1ccc(S(=O)(=O)n2cnc3ccccc32)cc1OC	14	62*	i	405
CCN(CC)C(=O)CSc1nnc(COc2ccc(OC)cc2)n1N	4	0	i	262
COc1ccc(CNC(=S)Nc2cccc(Cl)c2)cc1	53*	6	i	515
COc1ccc(CCNC(=O)c2cc3cccc(OC)c3oc2=O)cc1OC	-4	44*	i	266
O=C(C[C@@H]1CC[C@H]2[C@@H](COC[C@H](O)CN2Cc2cccc(Cl)c2)O1)Nc1nccs1	.	-3	.	.
C[C@@H]1CCCCO[C@H](CN(C)S(=O)(=O)c2ccc(F)cc2)[C@@H](C)CN([C@@H](C)CO)C(=O)c2cc(NC(=O)Nc3cccc4ccccc34)ccc2O1	.	0	.	.
COc1ccc(/C=C2\C(=O)NCC(=O)N2C)cc1	-6	1	+	170
CC[n+]1c(/C=C/c2ccc(OC(C)=O)c(OC)c2)ccc2ccccc21	0	-3	i	177
COc1cc(/C=C/C(=O)O)cc(S(=O)(=O)N(C)CCO)c1OC	1	.	i	0.0*
COc1ccc(C(=O)NN=C2CCCC2)cc1	-2	-1	+	236
O=C(N/N=C/c1cn(Cc2ccccc2)c2ccccc12)c1cc(O)cc(O)c1	-7	53*	i	359
CCN(CC)CCNC(=O)c1cn(CC)c2ccc(S(=O)(=O)N(C)C3CCCCC3)cc2c1=O	-3	-14	i	313
Clc1ccc(-n2nnc(-c3cccnc3)n2)cc1Cl	1	-1	+	626
CCN1C(=O)C(=CC=CN(C)c2ccccc2)SC1=S	44	4	+	.
SMILES	Vif inh	Casp6 inh	Myeloid diff 2	T cell HTS
O=C(C[C@H]1C=C[C@@H](NC(=O)c2ccncc2)[C@H](CO)O1)NCc1ccncn1	.	1	.	.
COC(=O)CSc1nnc(-c2ccc(NS(=O)(=O)c3ccccc3)cc2)o1	13	.	+	229
COc1ccc2c(C)cc(SCC(=O)Nc3nsc(-c4ccc(C)cc4)n3)nc2c1	-6	49*	i	152
COc1ccc2c3c(n(C)c2c1)[C@@H](CO)NCC31CCN(C(=O)c2ccc(F)cc2)CC1	.	0	.	.
COCCCNC(=O)/C(C#N)=C/c1ccc(OCC(=O)O)c(OC)c1	7	41*	i	230
Oc1ccccc1C1SC(c2ccccc2O)SC(c2ccccc2O)S1 (configuration not stated)	60*	-2	i	.
COc1ccc(S(=O)(=O)N(C)C[C@@H]2OCCCC[C@H](C)Oc3ccc(NC(=O)Nc4c(C)noc4C)cc3C(=O)N([C@@H](C)CO)C[C@@H]2C)cc1	.	-5	.	.
C[C@H](CO)N1C[C@H](C)[C@@H](CN(C)C(=O)Nc2ccc3c(c2)OCO3)Oc2cc(C3=CCCCC3)ccc2S1(=O)=O	.	2	.	.
Nc1c(N(CCC2=CCCCC2)C(=O)c2ccc([N+](=O)[O-])o2)c(=O)[nH]c(=O)n1Cc1ccccc1	7	0	+	229
CSc1sccc1/C=C(/C#N)C(=O)c1ccco1	151*	-1	i	222
CCC(=O)N(C)C[C@@H]1Oc2cc(C#CC3CC3)ccc2S(=O)(=O)N([C@@H](C)CO)C[C@@H]1C	.	1	.	.
Cc1nn(CC(C)C)c(Cl)c1C(=O)N(C)CC(=O)Nc1c(Cl)cccc1Cl	-3	-1	+	638
COc1ccc(-c2cc(C3CCN(C(=O)OC(C)(C)C)CC3)[nH]n2)cc1	-5	3	i	156
Cc1cc(C(=O)N2CCCC(CO)(Cc3ccc(F)cc3F)C2)nn1C (configuration not stated)	6	1	+	.
CCC(=O)n1nc(-c2ccc(Cl)cc2)nc1SC	53*	.	i	332
COC(=O)[C@@]1(Cc2ccc(OC)cc2)[C@@H]2C(=CC(=O)[C@H]2CC(=O)C(=O)N2CCCC2)CN1C(=O)c1ccccc1	-1	.	+	331
COC(=O)c1c(NC(=O)/C=C/C(=O)O)sc(C)c1-c1ccc(C(C)C)cc1	-8	37*	i	356
Cc1cccc(C)c1NC(=O)Cn1nnc(-c2ccc(CN3CCC(C)CC3)cc2)n1	14	-1	i	332
C[C@@H]1CCCCO[C@H](CN(C)S(=O)(=O)c2cn(C)cn2)[C@@H](C)CN([C@H](C)CO)C(=O)c2cc(NC(=O)C3CCCCC3)ccc2O1	.	-6	.	.
O=C(c1ccc(F)cc1)N1CC(=O)N2[C@H](C1)[C@H](c1ccc(C#CC3CCCC3)cc1)[C@@H]2CO	.	-1	.	.
O=C(O)c1ccccc1NS(=O)(=O)c1ccc(N/N=C/c2ccc(O)c(O)c2)c([N+](=O)[O-])c1	24	64*	i	.
CN(c1ccc(F)cc1)S(=O)(=O)c1ccc(Cl)c(C(=O)NCc2ccco2)c1	-2	0	+	644
Cc1ccc2nc(NCCNC(=O)c3ccccc3)c(C#N)cc2c1	8	3	+	343
CCOc1ccc(S(=O)(=O)NCCC(=O)NCC2(N3CCCCC3)CCCCC2)cc1	4	50*	i	i
C=CCN1Cc2ccccc2[C@H]2OC(c3ccc(OCCCO)cc3)=N[C@@]2(CCS(=O)(=O)c2ccccc2)C1=O	.	1	.	.

Source: PubChem BioAssay (several laboratories)
